# Experimental data published in article PMC2645950 (Journal of medicinal chemistry, 2008).
# Where a chain is given by its changes, count along the chain named.
# What was measured:
# [1] = biological target: T1, human alkyltransferase (wild type) (Homo sapiens, UniProt P16455); experiment: Inactivation of purified recombinant human alkyltransferase in vitro; type: biochemical; conditions: for less effective than BG: ortho-substituted BG derivatives
# T1 sequence (P16455 1-207): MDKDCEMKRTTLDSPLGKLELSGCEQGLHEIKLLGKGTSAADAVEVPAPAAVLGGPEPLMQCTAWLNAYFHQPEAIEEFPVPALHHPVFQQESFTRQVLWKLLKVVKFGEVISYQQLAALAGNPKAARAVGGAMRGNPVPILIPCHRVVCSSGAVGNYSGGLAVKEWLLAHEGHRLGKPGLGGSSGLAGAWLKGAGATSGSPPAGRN
# [2] = tested on: HT29 cells; experiment: Sensitization of HT29 cells to killing by BCNU; type: cell-based, human; conditions: 2 h exposure prior to 40 μM BCNU; colony forming assay
# In short: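 HT29 cells in RPMI 1640 with 10% FBS. 24 h after plating, cells get test compound at varied concentrations for 2 h, then 40 μM BCNU for 2 h. Medium is then replaced with inhibitor-containing, BCNU-free medium for 16–18 h. Cells are replated at 250–1000 per 25 cm2 flask and grown 8 days. Colonies are saline-washed, stained with 0.5% crystal violet in ethanol, and counted.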
# [3] = Solubility; type: physicochemical; conditions: at physiological pH
# [4] = Stability in aqueous solution; type: physicochemical; conditions: for rearrangement to N^6-substituted 2-aminoadenine in heated water: heating
# [5] = biological target: T1, human alkyltransferase (wild type); conditions: cited from earlier work
# [6] = tested on: alkyltransferase; conditions: BG free base; cited from earlier work
# [7] = biological target: T2, S159A mutant alkyltransferase (Homo sapiens, UniProt P16455, S159A); experiment: Inactivation of purified S159A mutant alkyltransferase in vitro; type: biochemical; conditions: 30 min at 37°C
# T2 sequence (P16455 1-207 S159A): T1 sequence (P16455 1-207) with S159A
smiles,measurement,setting,value
"Nc1nc(NCc2ccccc2CO)c2[nH]cnc2n1 [Compound 7, N^6-[2-(Hydroxymethyl)benzyl]-2-aminoadenine]",inhibition at 1000 µM,[1]; read-out: inhibition of alkyltransferase,< 10%
"NCc1cccc(COc2nc(N)nc3nc[nH]c23)c1 [Compound 2, O^6-[3-(Aminomethyl)benzyl]guanine]",sensitizing HT29 cells to BCNU,[2],much more effective than compound 1
same,solubility relative to BG,[3],approx. 1000 times
same,rearrangement to N^6-substituted 2-aminoadenine in heated water,[4],not observed
"Nc1nc(OCc2ccccc2)c2nc[nH]c2n1 [BG, O^6-Benzylguanine]",enhancement of inactivation of alkyltransferase by the presence of DNA,[5],3–4 fold
same,rate constant for the reaction,[6],~600 M⁻¹ s⁻¹
"Cc1ccccc1COc1nc(N)nc2nc[nH]c12 [Compound 6, O^6-[2-(Methyl)benzyl]guanine]",less effective than BG,[1],> 200 fold
"NCc1ccccc1COc1nc(N)nc2nc[nH]c12 [Compound 3, O^6-[2-(Aminomethyl)benzyl]guanine]",less effective than BG,[1],> 200 fold
same,half life of rearrangement of 3 to 7,"[4]; aqueous solution, 37°C (0.1 M sodium phosphate buffer pH 7.4, followed by UV, first order kinetics)",51 h
"NCc1ccc(COc2nc(N)nc3nc[nH]c23)cc1 [Compound 1, O^6-[4-(Aminomethyl)benzyl]guanine]",IC50,"[7]; ED50 + DNA, + DNA",28 nM
same,IC50,"[7]; ED50 No DNA, no DNA",160 nM
same,rearrangement to N^6-substituted 2-aminoadenine in heated water,[4],not observed
